Assay results reported in ChEMBL document CHEMBL4196015, “Synthesis of coumarin-theophylline hybrids as a new class of anti-tubercular and anti-microbial agents” (2018).
In brackets after ≈: the same amount, converted by molar mass.

How the values were obtained:
[1] = test system: Mycobacterium tuberculosis; assay: Antitubercular activity against Mycobacterium tuberculosis H37Rv ATCC 27294 at 7.8 ug/ml after 5 days by microplate alamar blue assay; type: functional
Method in brief: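 Single-concentration primary screen at 7.8 µg/mL against M. tuberculosis H37Rv (ATCC-27294) by MABA, read as percent inhibition. Run in Middlebrook 7H9 broth, with BACTEC 12B medium also cited, at 37 °C for 5 days. Then 1:1 Alamar Blue/10% Tween 80 added and incubated 24 h. Colour read: blue = inhibition, pink = growth.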

Salmonella typhi = assay: Antibacterial activity against Salmonella typhi after 24 hrs by broth microdilution method; type: functional, Salmonella enterica subsp. enterica serovar Typhi; conditions: Salmonella enterica
Method in brief: (§1)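 Broth microdilution, 96-well. Inoculum from 24 h broth cultures adjusted to 0.5 McFarland. Compounds dissolved in DMSO at 1 mg/mL (stock), two-fold serial dilutions in tryptone broth (1000 to 3.9 μg/mL). Positive controls: tetracyclin for bacteria, nystatin for fungi. Incubated 37 °C, 24 h. Then 0.01% aqueous resazurin added for viability. MIC = lowest concentration inhibiting growth.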

Escherichia coli = assay: Antibacterial activity against Escherichia coli after 24 hrs by broth microdilution method; type: functional; method in brief: as §1
Staphylococcus aureus = assay: Antibacterial activity against Staphylococcus aureus after 24 hrs by broth microdilution method; type: functional; method in brief: as §1
[2] = test system: Mycobacterium tuberculosis; assay: Antitubercular activity against Mycobacterium tuberculosis H37Rv ATCC 27294 after 5 days by microplate alamar blue assay; type: functional; conditions: H37Rv ATCC 27294, 120 h
Method in brief: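 Retest of compounds above 90% inhibition in the primary screen. Two-fold serial dilution on plate in Middlebrook 7H9 broth, in triplicate. Isoniazid as positive control. Plates sealed, 37 °C for 5 days. Then 1:1 Alamar Blue/10% Tween 80 added, 24 h more. Blue = inhibition, pink = growth. MIC taken as lowest inhibiting concentration.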

Candida albicans = assay: Antifungal activity against Candida albicans after 24 hrs by broth microdilution method; type: functional; method in brief: as §1

SMILES	Activity [1]	MIC (Salmonella typhi)	MIC (Escherichia coli)	MIC (Staphylococcus aureus)	MIC [2]	MIC (Candida albicans)
Cn1c(=O)c2ncn(Cc3cc(=O)oc4ccc(Cl)cc34)c2n(C)c1=O	92%	62.5 µg/mL (≈ 168 µM)	31.3 µg/mL (≈ 84 µM)	31.3 µg/mL (≈ 84 µM)	3.9 µg/mL (≈ 10.5 µM)	125 µg/mL (≈ 335 µM)
Cc1cc(C)c2c(Cn3cnc4c(=O)n(C)c(=O)n(C)c43)cc(=O)oc2c1	94%	250 µg/mL (≈ 682 µM)	125 µg/mL (≈ 341 µM)	15.6 µg/mL (≈ 42.6 µM)	0.97 µg/mL (≈ 2.65 µM)	250 µg/mL (≈ 682 µM)
C[C@@H]1[C@H](O)[C@@H](C)/C=C/C=C/C=C/C=C/C=C/C=C/C=C/[C@H](O[C@@H]2O[C@H](C)[C@@H](O)[C@H](N)[C@@H]2O)C[C@@H]2O[C@](O)(C[C@@H](O)C[C@@H](O)[C@H](O)CC[C@@H](O)C[C@@H](O)CC(=O)O[C@H]1C)C[C@H](O)[C@H]2C(=O)O [AMPHOTERICIN B]						0.97 µg/mL (≈ 1.05 µM)
Cn1c(=O)c2ncn(Cc3cc(=O)oc4ccc(C(C)(C)C)cc34)c2n(C)c1=O	96%	7.8 µg/mL (≈ 19.8 µM)	3.9 µg/mL (≈ 9.89 µM)	7.8 µg/mL (≈ 19.8 µM)	0.48 µg/mL (≈ 1.22 µM)	62.5 µg/mL (≈ 158 µM)
Cn1c(=O)c2ncn(Cc3cc(=O)oc4c3ccc3ccccc34)c2n(C)c1=O	16%	62.5 µg/mL (≈ 161 µM)	15.6 µg/mL (≈ 40.2 µM)	15.6 µg/mL (≈ 40.2 µM)		62.5 µg/mL (≈ 161 µM)
Cn1c(=O)c2ncn(Cc3cc(=O)oc4ccc5ccccc5c34)c2n(C)c1=O	92%	15.6 µg/mL (≈ 40.2 µM)	7.8 µg/mL (≈ 20.1 µM)	7.8 µg/mL (≈ 20.1 µM)	1.95 µg/mL (≈ 5.02 µM)	62.5 µg/mL (≈ 161 µM)
CN(C)[C@@H]1C(O)=C(C(N)=O)C(=O)[C@@]2(O)C(O)=C3C(=O)c4c(O)cccc4[C@@](C)(O)[C@H]3C[C@@H]12 [TETRACYCLINE]		3.9 µg/mL (≈ 8.78 µM)	3.9 µg/mL (≈ 8.78 µM)	3.9 µg/mL (≈ 8.78 µM)		
Cc1ccc2c(Cn3cnc4c(=O)n(C)c(=O)n(C)c43)cc(=O)oc2c1	92%	125 µg/mL (≈ 355 µM)	31.3 µg/mL (≈ 88.8 µM)	62.5 µg/mL (≈ 177 µM)	1.95 µg/mL (≈ 5.53 µM)	31.3 µg/mL (≈ 88.8 µM)
Cn1c(=O)c2ncn(Cc3cc(=O)oc4cc(O)ccc34)c2n(C)c1=O	15%	31.5 µg/mL (≈ 88.9 µM)	125 µg/mL (≈ 353 µM)	15.6 µg/mL (≈ 44 µM)		62.5 µg/mL (≈ 176 µM)
Cn1c(=O)c2ncn(Cc3cc(=O)oc4ccc(Br)cc34)c2n(C)c1=O	92%	31.3 µg/mL (≈ 75 µM)	31.3 µg/mL (≈ 75 µM)	15.6 µg/mL (≈ 37.4 µM)	3.9 µg/mL (≈ 9.35 µM)	125 µg/mL (≈ 300 µM)
COc1ccc2oc(=O)cc(Cn3cnc4c(=O)n(C)c(=O)n(C)c43)c2c1	56%	7.8 µg/mL (≈ 21.2 µM)	7.8 µg/mL (≈ 21.2 µM)	7.8 µg/mL (≈ 21.2 µM)		31.3 µg/mL (≈ 85 µM)
NNC(=O)c1ccncc1 [ISONIAZID]	100%				0.06 µg/mL (≈ 0.438 µM)	
Cc1ccc2oc(=O)cc(Cn3cnc4c(=O)n(C)c(=O)n(C)c43)c2c1	96%	7.8 µg/mL (≈ 22.1 µM)	3.9 µg/mL (≈ 11.1 µM)	3.9 µg/mL (≈ 11.1 µM)	0.12 µg/mL (≈ 0.341 µM)	31.3 µg/mL (≈ 88.8 µM)
